The source of these data is ChEMBL document CHEMBL4325856, “Synthesis of cinnamic amide derivatives and their anti-melanogenic effect in α-MSH-stimulated B16F10 melanoma cells” (Eur J Med Chem, 2019).

The structures appear in SMILES notation. Active and inactive are the calls of the source. The rule behind the calls is not given here.

Series [1] concerns the target T1, Tyrosinase (Agaricus bisporus) (UniProt O42713).
T1 sequence (whole entry): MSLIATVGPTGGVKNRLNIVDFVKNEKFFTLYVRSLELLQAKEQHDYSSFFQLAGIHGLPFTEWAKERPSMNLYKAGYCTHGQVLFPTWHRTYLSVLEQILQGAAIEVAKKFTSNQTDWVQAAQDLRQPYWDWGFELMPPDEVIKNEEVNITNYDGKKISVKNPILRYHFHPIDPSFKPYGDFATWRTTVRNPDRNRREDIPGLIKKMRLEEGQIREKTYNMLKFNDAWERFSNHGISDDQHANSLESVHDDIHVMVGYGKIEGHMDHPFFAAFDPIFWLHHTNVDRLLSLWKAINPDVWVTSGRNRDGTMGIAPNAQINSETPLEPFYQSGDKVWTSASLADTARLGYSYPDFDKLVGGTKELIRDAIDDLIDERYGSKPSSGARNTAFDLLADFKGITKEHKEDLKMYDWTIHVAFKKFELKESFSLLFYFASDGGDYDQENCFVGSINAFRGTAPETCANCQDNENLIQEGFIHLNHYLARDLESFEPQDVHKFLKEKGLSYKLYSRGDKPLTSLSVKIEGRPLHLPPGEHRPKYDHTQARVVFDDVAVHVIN
The settings on record: at 25 µM.

The next series has as its target T2, Tyrosinase (Agaricus bisporus, UniProt O42713).
T2 sequence (O42713 whole entry): T1 sequence (whole entry)
The series can be described thus: Inhibition of mushroom tyrosinase using L-tyrosine as substrate incubated for 30 mins by spectrophotometric method. The procedure, abridged: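 Mushroom tyrosinase with test sample (final 25 µM) in substrate mix of 14.7 mM potassium phosphate buffer and 293 µM L-tyrosine (1:1, v/v), incubated 30 min at 37 °C. Dopachrome absorbance read at 450 nm; % inhibition calculated against untreated control. Kojic acid 25 µM and arbutin 400 µM as positive controls. Triplicate; means ± SEM.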

Series [2] has as its system B16-F10. Put plainly: Antimelanogenic activity in alpha-MSH-stimulated mouse B16F10 cells assessed as reduction in melanin content treated at 24 hrs post alpha-MSH stimulation and measured after 24 hrs. It is filed as functional, cell-based. The procedure, abridged:
(§1)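 Cells grown in 24-well plates for 24 h, then stimulated with 1 µM α-MSH and treated with 0, 5, 10 or 25 µM test agent (kojic acid 25 µM as reference) for 24 h. Washed with PBS, melanin dissolved in 200 µL 1N NaOH, absorbance read at 405 nm. Triplicate; means ± SEM, one-way ANOVA with Tukey's test.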

Series [3] addresses T1, Tyrosinase (Agaricus bisporus). Put plainly: Competitive inhibition of mushroom tyrosinase at 10 to 40 nM using varying levels of L-tyrosine as substrate by Lineweaver-Burk plot analysis. Put shortly:
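Mushroom tyrosinase (200 units) with inhibitor at 10, 20 and 40 nM and L-tyrosine 0.03125 to 16 mM, in 50 mM potassium phosphate pH 6.5. Initial dopachrome formation rate taken as ΔOD475/min. Km and Vmax from Lineweaver–Burk plots (1/V vs 1/[S]); Ki from modified Michaelis–Menten equation. Triplicate.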

For series [4], the target named is T3, Tyrosinase (Mus musculus) (UniProt P11344).
T3 sequence (whole entry): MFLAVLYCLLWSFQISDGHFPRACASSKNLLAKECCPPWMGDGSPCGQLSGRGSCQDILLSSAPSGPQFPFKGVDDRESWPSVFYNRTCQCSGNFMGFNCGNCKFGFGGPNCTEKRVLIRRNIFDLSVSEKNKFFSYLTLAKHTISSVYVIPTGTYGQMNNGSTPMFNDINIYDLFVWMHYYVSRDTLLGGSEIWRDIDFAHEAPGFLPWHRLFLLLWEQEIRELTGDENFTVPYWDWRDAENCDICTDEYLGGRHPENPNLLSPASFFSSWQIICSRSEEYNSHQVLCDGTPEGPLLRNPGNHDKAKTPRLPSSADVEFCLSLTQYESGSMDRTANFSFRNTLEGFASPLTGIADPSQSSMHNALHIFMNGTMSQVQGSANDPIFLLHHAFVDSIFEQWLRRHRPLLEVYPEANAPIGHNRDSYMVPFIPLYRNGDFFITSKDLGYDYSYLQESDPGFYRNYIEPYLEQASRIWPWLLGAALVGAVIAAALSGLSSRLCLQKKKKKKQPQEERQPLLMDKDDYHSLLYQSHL
Put plainly: Inhibition of tyrosinase in alpha-MSH-stimulated mouse B16F10 cells assessed as reduction in dopachrome production using L-DOPA as substrate measured after 24 hrs by spectrophotometric method. Put shortly:
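B16F10 cells activated with 1 µM α-MSH, then given 0, 5, 10 or 25 µM test agent or 25 µM kojic acid for 24 h. Cells washed with PBS and lysed in 50 mM PBS pH 6.8 with 0.1 mM PMSF and 1% Triton X-100. Lysate frozen at -80 °C for 30 min, spun 12,000 rpm 30 min at 4 °C. Supernatant (80 µL) mixed with 20 µL 10 mM L-dopa, 37 °C for 30 min, OD read at 500 nm. Triplicate.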

The target in series [5] is T1, Tyrosinase (Agaricus bisporus). Put plainly: Potency index, ratio of compound effect to kojic acid effect for inhibition of mushroom tyrosinase at 25 uM using L-tyrosine as substrate.
The test system of series [6] is B16-F10. Put plainly: Cytotoxicity against mouse B16F10 cells assessed as reduction in cell viability at 5 to 25 uM after 24 hrs by WST8 assay. To be noted: b16-f10, 24 h. It is filed as cell-based. The procedure, abridged:
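Murine B16F10 cells in DMEM with 10% FBS and penicillin/streptomycin at 37 °C, 5% CO2, in 96-well plates. Pre-cultured cells exposed to 0, 5, 10 or 25 µM for 24 h. WST-8 reagent then added for 30 min to 2 h, absorbance read at 450 nm, viability given as % of control. Triplicate; means ± SEM.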

The test system of series [7] is B16-F10. The series can be described thus: Antimelanogenic activity in alpha-MSH-stimulated mouse B16F10 cells assessed as reduction in melanin content at 25 uM treated at 24 hrs post alpha-MSH stimulation and measured after 24 hrs relative to control. On the set-up: scale not given: the % may be the effect or the level left. It is filed as functional. Put shortly: as §1

A word on the inhibition: it is the share of the control response that was lost under treatment. `O=C(/C=C/c1ccc(O)c(O)c1)NCc1ccccc1` yielded an inhibition in series [1] of 10%.
For the compound `COc1cc(/C=C/C(=O)Nc2ccccc2)ccc1O`, the inhibition in series [1] came out at 59%.
Usually IC50 stands for the midpoint of a concentration-inhibition curve. Compound `CCN(CC)C(=O)/C=C/c1ccc(O)cc1O` registered an IC50 against Tyrosinase of 11.2 nM. In addition, the Activity result with B16-F10 [2] is “Dose-dependent effect”; in the series with B16-F10 [6] it was “Non-Toxic”; in the series on B16-F10 [7], 78.07%. Further, the inhibition result in series [3] is “Active”. In addition, the inhibition result is “Dose-dependent effect” in series [4] and 96.2% in series [1]. Besides, the Ratio in series [5] was 3.
Consider `COc1ccc(/C=C/C(=O)Nc2ccccc2)cc1O`, for which the inhibition in series [1] came out at 29.7%.
As to `CCN(CC)C(=O)/C=C/c1ccc(O)c(O)c1`, in series [1], the inhibition result was “inactive”.
In turn, `COc1ccc(/C=C/C(=O)NCc2ccccc2)cc1O` came in with an inhibition in series [1] of 31.5%.
`CCN(CC)C(=O)/C=C/c1ccc(O)c(OC)c1` showed an inhibition in series [1] of 61.9%.
Take `O=C(/C=C/c1ccc(O)c(O)c1)Nc1ccccc1`: in series [1], the inhibition entry was “inactive”.
Consider `COc1cc(C2CC(=O)Nc3ccccc32)ccc1O` (configuration not stated), for which, in series [1], the inhibition entry was “inactive”.
`O=c1cc(CO)occ1O` [KOJIC ACID]: in the series with B16-F10 [7], the Activity amounted to 44.26%.
Compound `COc1ccc(C2CC(=O)Nc3ccccc32)cc1O` (configuration not stated) displayed an inhibition in series [1] of 25.9%.
As to `O=C(/C=C/c1ccc(O)cc1O)NCc1ccccc1`, the Activity entry with B16-F10 [2] was “Dose-dependent effect”; in the series with B16-F10 [6], “Non-Toxic”; with B16-F10 [7], 65.84%. Besides, the inhibition entry in series [4] is “Dose-dependent effect”; in series [1], 85.4%. Moreover, in series [5], the Ratio is 3.
`CCN(CC)C(=O)/C=C/c1ccc(O)cc1`: the inhibition entry in series [1] is “inactive”.
In the case of `COc1cc(/C=C/C(=O)NCc2ccccc2)ccc1O`, the Activity result is “Dose-dependent effect” in the series on B16-F10 [2], “Non-Toxic” in the series with B16-F10 [6] and 80.43% in the series on B16-F10 [7]. The inhibition result is “Dose-dependent effect” in series [4] and 82.9% in series [1]. Further, the Ratio in series [5] stood at 3.
`O=C1CC(c2ccc(O)cc2)c2ccccc2N1` (configuration not stated): the inhibition result in series [1] is “inactive”.
The compound `CCN(CC)C(=O)/C=C/c1ccc(OC)c(O)c1` registered an inhibition in series [1] of 20.7%.
For `O=C(/C=C/c1ccc(O)cc1O)Nc1ccccc1`, the IC50 on Tyrosinase came out at 25.6 nM. Moreover, the Activity result in the series on B16-F10 [2] is “Dose-dependent effect”; with B16-F10 [6], “Non-Toxic”; in the series with B16-F10 [7], 63.97%. For the same compound, in series [3], the inhibition entry is “Active”. In series [4], the inhibition entry is “Dose-dependent effect”. Besides, the Ratio in series [5] stood at 3.
Regarding `O=C(/C=C/c1ccc(O)cc1)NCc1ccccc1`, the inhibition entry in series [1] was “inactive”.
For the compound `O=C1CC(c2ccc(O)c(O)c2)c2ccccc2N1` (configuration not stated), the inhibition entry in series [1] is “inactive”.
